# Source: paper PMC8451793 (Journal of Orthopaedic Research, 2020)
# Assays:
# [1] = test system: hMSCs and rTDSCs; assay: Tenocyte differentiation, immunostaining for tenocyte markers; assay type: cell-based, human, rat
# In short: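 Cells incubated at 37°C, 5% CO2 with test compound across a dose range or DMSO; rTDSCs treated 4 days (representative images at 1.5 μM). Fixed and immunostained for SCXA, TNMD, TNC, MKX, THBS4 and type I/III collagens; secondary antibody alone as negative control; BMP + FGF as positive control. High-content imaging; percent of total cells marker-positive; n = 4, mean ± SD.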
# [2] = test system: CLK-mediated phosphorylation of SRSF1, SRSF4, SRSF5, SRSF6 in rTDSCs and hMSCs; assay: Western blot of phospho-SRSFs; assay type: cell-based, human, rat
# In short: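 rTDSCs treated with test compound or DMSO for 24 h at 37°C, 5% CO2. Total protein extracted in RIPA buffer. Phospho-SRSF levels detected by Western blot with specific primary and secondary antibodies.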
smiles,measurement,setting,value
COc1ccc2c(c1)[nH]c1c(C)nccc12 [harmine],Potency in promoting tenocyte differentiation relative to SM04755,[1],less potent than SM04755
same,"CLK-mediated phosphorylation of SRSF1, SRSF4, SRSF5 and SRSF6",[2],no effects
